Among the data in ChEMBL document CHEMBL2311535, “Development of second-generation indole-based dynamin GTPase inhibitors” (J Med Chem, 2013) are IC50, Ratio IC50 and Activity values, retold here.

In one series the target is T1, Dynamin-2 (Rattus norvegicus, UniProt P39052).
T1 sequence (P39052 whole entry): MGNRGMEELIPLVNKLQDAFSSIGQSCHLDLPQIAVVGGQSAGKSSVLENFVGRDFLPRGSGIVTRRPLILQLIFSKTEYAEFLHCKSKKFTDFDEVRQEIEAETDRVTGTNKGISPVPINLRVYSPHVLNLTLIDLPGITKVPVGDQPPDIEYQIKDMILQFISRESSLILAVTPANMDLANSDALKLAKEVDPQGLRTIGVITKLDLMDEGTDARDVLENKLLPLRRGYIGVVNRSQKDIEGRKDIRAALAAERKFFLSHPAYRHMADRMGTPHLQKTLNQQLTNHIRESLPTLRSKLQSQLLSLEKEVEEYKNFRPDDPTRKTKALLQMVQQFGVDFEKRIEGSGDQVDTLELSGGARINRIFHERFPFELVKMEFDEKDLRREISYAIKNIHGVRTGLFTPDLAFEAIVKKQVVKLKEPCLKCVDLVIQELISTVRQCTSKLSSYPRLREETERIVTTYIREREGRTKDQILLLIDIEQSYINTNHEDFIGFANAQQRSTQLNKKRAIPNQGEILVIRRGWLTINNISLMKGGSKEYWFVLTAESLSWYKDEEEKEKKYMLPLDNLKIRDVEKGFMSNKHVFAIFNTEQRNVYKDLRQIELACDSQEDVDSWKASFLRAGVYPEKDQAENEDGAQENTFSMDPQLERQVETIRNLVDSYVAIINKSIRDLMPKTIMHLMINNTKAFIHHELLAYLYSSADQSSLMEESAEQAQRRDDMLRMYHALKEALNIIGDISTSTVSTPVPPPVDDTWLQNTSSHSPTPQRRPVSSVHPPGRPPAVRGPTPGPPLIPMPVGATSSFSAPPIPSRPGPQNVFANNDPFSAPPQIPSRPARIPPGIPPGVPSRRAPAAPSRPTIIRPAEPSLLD
Description: Inhibition of rat full length His6-tagged dyn2 using phosphatidylserine as substrate after 90 mins by malachite green GTPase assay in presence of GTP. An outline of the steps: (§1)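 Normalized conditions: 50 nM sheep brain dynI or recombinant His6 full-length rat dynII (Sf21-expressed) was preincubated with 10 μg/mL PS for 15 min at RT. Reactions then ran in Tris/NaCl/Mg²⁺/Tween buffer pH 7.4 with leupeptin, AEBSF, 300 μM GTP and compound at 37 °C, 800 rpm: 10 min for dynI, 90 min for dynII. They were stopped with EDTA, and Pi was read by malachite green. Selectivity is the ratio of the two IC50s.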

Series [1] in a line: Inhibition of sheep dyn1 after 30 mins by malachite green GTPase assay in presence of GTP. On the set-up: species or system Ovis aries. An outline of the steps:
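Compound (≤3% DMSO) was present for 30 min at 37 °C, shaking. The reaction was stopped with EDTA, Pi read by malachite green at 650 nm against a phosphate standard.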

Series [2] can be described thus: Selectivity ratio of IC50 for sheep dyn1 receptor to IC50 for rat dyn2 receptor. The essentials:
as §1

The nature of series [3]: Inhibition of sheep full length dyn1 using phosphatidylserine as substrate after 10 mins by malachite green GTPase assay in presence of GTP. On the set-up: species or system Ovis aries. The essentials: as §1
The next series concerns HeLa. Description: Cytotoxicity against human HeLa cells at 30 uM after 8 hrs by trypan blue exclusion assay. The series is classed as cell-based. An outline of the steps:
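HeLa cells were treated with compound or vehicle (0.5% DMSO) for 8 h. Floating and adherent cells were pooled. Viability and membrane integrity were scored by Trypan Blue exclusion on an automated viability analyzer. Cytotoxicity (%) was normalized to drug/media background.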

As to `CCCCCCCCCCNCc1cn(CCCN(C)C)c2ccccc12`, the IC50 (usually the concentration that inhibits the measured activity by half) on Dynamin-2 was 7.5 µM.

With `CCCCCCCCNCc1cn(CCCN(C)C)c2ccccc12`, in series [1] (read-out: IC50), the IC50 was determined as 2.3 µM. Turning to `CCCCCCCCNC(=O)/C(C#N)=C/c1cn(CC(=O)Nc2ccc3c(c2)OCO3)c2ccccc12`, the IC50 result in series [1] is “Not Active”. As for `CCCCCCCCNC(=O)/C(C#N)=C/c1cn(CCCN(C)C)c2ccccc12`, in series [2], the Ratio IC50 came out at 2.3. The IC50 came to 6.9 µM in series [3], 16 µM on Dynamin-2 and 1.3 µM in series [1] (read-out: IC50). In addition, the Activity in the series on HeLa was found to be 80%. Consider `CCCCCCCCNC(=O)/C(C#N)=C/c1cn(CC(O)CN2CCOCC2)c2ccccc12` (centres undefined), for which the IC50 in series [1] (read-out: IC50) is 18 µM.
